According to ChEMBL document CHEMBL3297654, “Synthesis, antimicrobial and cytotoxic activities, and structure-activity relationships of gypsogenin derivatives against human cancer cells” (Eur J Med Chem, 2014):
Active and inactive are the calls of the source. No cut-off for these calls is given here.

Assays:
Klebsiella pneumoniae = experiment: Antimicrobial activity against Klebsiella pneumoniae ATCC 13882 assessed as zone of inhibition at 30 uL for 24 hrs at 37 degC by disk diffusion test; format: functional, organism-based
Method in brief: (§1)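 Compound (30 µL of a fresh 1000 µg/mL DMSO stock) goes into a 6 mm well cut in Mueller Hinton agar inoculated with 0.1 mL broth culture adjusted to 0.5 McFarland (about 1×10^8 cells/mL). Plates are incubated 24 h at 37 °C, then zone of inhibition diameter is measured in mm.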

HL-60 [1] = experiment: Induction of apoptosis in human HL60 cells at 20 uM after 48 hrs by Hoechst 33258/propidium iodide staining based phase contrast microscopic analysis; format: functional
Method in brief: (§2)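 Cells in 48-well plates treated with 0.5, 10, 20 or 40 µM for 24 and 48 h. Values are read at 48 h, 20 µM for test agents and 0.5 µM for controls. Staining is Hoechst 33258/propidium iodide double staining with fluorescence microscopy. Blue nuclei are viable or early-to-mid apoptotic, and pink nuclei are late apoptotic or necrotic. Apoptosis and necrosis are scored from chromatin condensation as % of cells. Cells are grown at 37 °C in 5% CO2 in RPMI, DMEM or McCoy's 5A with 10–15% heat-inactivated FCS.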

HeLa [2] = experiment: Antiproliferative activity against human HeLa cells after 24 and 72 hrs by MTT assay; format: functional, cell-based
Method in brief: (§3)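 ATCC human cell lines are kept in RPMI, DMEM or McCoy's 5A with 10–15% heat-inactivated FCS at 37 °C and 5% CO2. They are seeded at 1×10^4–1×10^5 cells/mL in 48-well plates and exposed to 0.5, 10, 20 or 40 µM. Viability is read by MTT (590 nm) at 24 and 72 h. Growth is expressed relative to untreated cells and IC50 is fitted, in triplicate.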

Bacillus subtilis [3] = experiment: Antimicrobial activity against Bacillus subtilis ATCC 6633 for 24 hrs by microdillution method; format: functional
Method in brief: (§4)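 Broth microdilution. Compound is dissolved in DMSO (2 mg/mL) and diluted in Mueller Hinton broth as two-fold serial dilutions from 256 to 0.125 µg/mL. Bacteria are pre-grown in nutrient broth at 30 °C, and the final inoculum is about 10^6 cfu/mL. Tests are incubated 37 °C for 24 h. MIC is the lowest concentration giving complete inhibition. Streptomycin is the positive control.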

HL-60 [4] = experiment: Induction of necrosis in human HL60 cells at 20 uM after 48 hrs by Hoechst 33258/propidium iodide staining based phase contrast microscopic analysis; format: functional; method in brief: as §2
Cyberlindnera jadinii = experiment: Antimicrobial activity against Candida utilis ATCC 9950 assessed as zone of inhibition at 30 uL for 24 hrs at 30 degC by disk diffusion test; format: functional, organism-based
Method in brief: (§5)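 Agar well diffusion on Mueller Hinton agar seeded with 0.1 mL broth culture (18–24 h), adjusted to 0.5 McFarland (about 1×10^8 bacteria or 1×10^6 yeast cells/mL). A 6 mm well is filled with 30 µL of compound from a fresh 1000 µg/mL DMSO stock. Plates are held at 30 °C for 24 h and inhibition zone diameter is read in mm.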

HT-29 [5] = experiment: Induction of necrosis in human HT-29 cells at 20 uM after 48 hrs by Hoechst 33258/propidium iodide staining based phase contrast microscopic analysis; format: functional; method in brief: as §2
MCF7 [6] = experiment: Antiproliferative activity against human MCF7 cells after 24 and 72 hrs by MTT assay; format: functional, cell-based; method in brief: as §3
Bacillus cereus [7] = experiment: Antimicrobial activity against Bacillus cereus ATCC 11778 for 24 hrs by microdillution method; format: functional; method in brief: as §4
HT-29 [8] = experiment: Induction of apoptosis in human HT-29 cells at 20 uM after 48 hrs by Hoechst 33258/propidium iodide staining based phase contrast microscopic analysis; format: functional; method in brief: as §2
Caco-2 [9] = experiment: Antiproliferative activity against human Caco2 cells after 24 and 72 hrs by MTT assay; format: functional, cell-based; method in brief: as §3
MCF7 [10] = experiment: Induction of apoptosis in human MCF7 cells at 20 uM after 48 hrs by Hoechst 33258/propidium iodide staining based phase contrast microscopic analysis; format: functional; method in brief: as §2
SAOS-2 [11] = experiment: Induction of necrosis in human Saos2 cells at 20 uM after 48 hrs by Hoechst 33258/propidium iodide staining based […] microscopic analysis; format: functional; method in brief: as §2
Saccharomyces cerevisiae = experiment: Antimicrobial activity against Saccharomyces cerevisiae ATCC 9763 assessed as zone of inhibition at 30 uL for 24 hrs at 30 degC by disk diffusion test; format: functional, organism-based; method in brief: as §5
Bacillus subtilis [12] = experiment: Antimicrobial activity against Bacillus subtilis ATCC 6633 assessed as zone of inhibition at 30 uL for 24 hrs at 30 degC by disk diffusion test; format: functional; method in brief: as §5
Caco-2 [13] = experiment: Induction of necrosis in human Caco2 cells at 20 uM after 48 hrs by Hoechst 33258/propidium iodide staining based phase contrast microscopic analysis; format: functional; method in brief: as §2
HL-60 [14] = experiment: Antiproliferative activity against human HL60 cells after 24 and 72 hrs by MTT assay; format: functional, cell-based; method in brief: as §3
Bacillus thuringiensis [15] = experiment: Antimicrobial activity against Bacillus thuringiensis for 24 hrs by microdillution method; format: functional; method in brief: as §4
Salmonella typhimurium = experiment: Antimicrobial activity against Salmonella typhimurium ATCC 14028 assessed as zone of inhibition at 30 uL for 24 hrs at 37 degC by disk diffusion test; format: functional, organism-based; conditions: Salmonella enterica subsp. enterica serovar Typhimurium; method in brief: as §1
Caco-2 [16] = experiment: Induction of apoptosis in human Caco2 cells at 20 uM after 48 hrs by Hoechst 33258/propidium iodide staining based phase contrast microscopic analysis; format: functional; method in brief: as §2
Proteus vulgaris = experiment: Antimicrobial activity against Proteus vulgaris ATCC 33420 assessed as zone of inhibition at 30 uL for 24 hrs at 37 degC by disk diffusion test; format: functional, organism-based; method in brief: as §1
Bacillus thuringiensis [17] = experiment: Antimicrobial activity against Bacillus thuringiensis assessed as zone of inhibition at 30 uL for 24 hrs at 30 degC by disk diffusion test; format: functional; method in brief: as §5
MCF7 [18] = experiment: Induction of necrosis in human MCF7 cells at 20 uM after 48 hrs by Hoechst 33258/propidium iodide staining based phase contrast microscopic analysis; format: functional; method in brief: as §2
Candida tropicalis = experiment: Antimicrobial activity against Candida tropicalis assessed as zone of inhibition at 30 uL for 24 hrs at 30 degC by disk diffusion test; format: functional, organism-based; method in brief: as §5
Bacillus cereus [19] = experiment: Antimicrobial activity against Bacillus cereus ATCC 11778 assessed as zone of inhibition at 30 uL for 24 hrs at 30 degC by disk diffusion test; format: functional; method in brief: as §5
SAOS-2 [20] = experiment: Induction of apoptosis in human Saos2 cells at 20 uM after 48 hrs by Hoechst 33258/propidium iodide staining based phase contrast microscopic analysis; format: functional; method in brief: as §2
Candida albicans = experiment: Antimicrobial activity against Candida albicans ATCC 10231 assessed as zone of inhibition at 30 uL for 24 hrs at 30 degC by disk diffusion test; format: functional, organism-based; method in brief: as §5
Escherichia coli = experiment: Antimicrobial activity against Escherichia coli ATCC 25922 assessed as zone of inhibition at 30 uL for 24 hrs at 37 degC by disk diffusion test; format: functional, organism-based; method in brief: as §1
HeLa [21] = experiment: Induction of necrosis in human HeLa cells at 20 uM after 48 hrs by Hoechst 33258/propidium iodide staining based phase contrast microscopic analysis; format: functional; method in brief: as §2
HeLa [22] = experiment: Induction of apoptosis in human HeLa cells at 20 uM after 48 hrs by Hoechst 33258/propidium iodide staining based phase contrast microscopic analysis; format: functional; method in brief: as §2
[23] = system: Staphylococcus epidermidis; experiment: Antimicrobial activity against Staphylococcus epidermidis ATCC 12228 assessed as zone of inhibition at 30 uL for 24 hrs at 37 degC by disk diffusion test; format: functional, organism-based; method in brief: as §1
[24] = Antiproliferative activity against human Saos2 cells after 24 and 72 hrs by MTT assay; format: functional, cell-based; conditions: SAOS-2; method in brief: as §3
Enterococcus faecalis = experiment: Antimicrobial activity against Enterococcus faecalis ATCC 29212 assessed as zone of inhibition at 30 uL for 24 hrs at 37 degC by disk diffusion test; format: functional, organism-based; method in brief: as §1
Nakaseomyces glabratus = experiment: Antimicrobial activity against Candida glabrata assessed as zone of inhibition at 30 uL for 24 hrs at 30 degC by disk diffusion test; format: functional, organism-based; method in brief: as §5
Pseudomonas aeruginosa = experiment: Antimicrobial activity against Pseudomonas aeruginosa ATCC 35032 assessed as zone of inhibition at 30 uL for 24 hrs at 37 degC by disk diffusion test; format: functional, organism-based; method in brief: as §1
Staphylococcus aureus = experiment: Antimicrobial activity against Staphylococcus aureus ATCC 25923 assessed as zone of inhibition at 30 uL for 24 hrs at 37 degC by disk diffusion test; format: functional, organism-based; method in brief: as §1
Micrococcus luteus = experiment: Antimicrobial activity against Micrococcus luteus ATCC 9341 assessed as zone of inhibition at 30 uL for 24 hrs at 30 degC by disk diffusion test; format: functional, organism-based; method in brief: as §5
HT-29 [25] = experiment: Antiproliferative activity against human HT-29 cells after 24 and 72 hrs by MTT assay; format: functional, cell-based; method in brief: as §3

IC50 (HeLa [2]): 40.3 µM | MIC (Bacillus subtilis [3]): inactive | IC50 (MCF7 [6]): 9.9 µM | MIC (Bacillus cereus [7]): inactive | IC50 (Caco-2 [9]): 20.3 µM | IC50 (HL-60 [14]): 8.68 µM | MIC (Bacillus thuringiensis [15]): inactive | IC50 (HT-29 [25]): 21.4 µM
SMILES: CC(=O)O[C@H]1CC[C@]2(C)[C@H]3CC=C4[C@@H]5CC(C)(C)CC[C@]5(C(=O)OCc5ccccc5)CC[C@@]4(C)[C@]3(C)CC[C@H]2[C@]1(C)/C=N/O
diameter of the inhibition zone (DIZ) (Klebsiella pneumoniae): inactive | Activity (HL-60 [1]): 5% | Activity (HL-60 [4]): 50% | diameter of the inhibition zone (DIZ) (Cyberlindnera jadinii): inactive | Activity (HT-29 [5]): 14% | Activity (HT-29 [8]): 24% | Activity (MCF7 [10]): 10% | Activity (SAOS-2 [11]): 44% | diameter of the inhibition zone (DIZ) (Saccharomyces cerevisiae): inactive | diameter of the inhibition zone (DIZ) (Bacillus subtilis [12]): inactive | Activity (Caco-2 [13]): 33% | diameter of the inhibition zone (DIZ) (Salmonella typhimurium): inactive | Activity (Caco-2 [16]): 19% | diameter of the inhibition zone (DIZ) (Proteus vulgaris): inactive | diameter of the inhibition zone (DIZ) (Bacillus thuringiensis [17]): inactive | Activity (MCF7 [18]): 48% | diameter of the inhibition zone (DIZ) (Candida tropicalis): inactive | diameter of the inhibition zone (DIZ) (Bacillus cereus [19]): inactive | Activity (SAOS-2 [20]): 24% | diameter of the inhibition zone (DIZ) (Candida albicans): inactive | diameter of the inhibition zone (DIZ) (Escherichia coli): inactive | Activity (HeLa [21]): 50% | Activity (HeLa [22]): 15% | diameter of the inhibition zone (DIZ) [23]: inactive | IC50 [24]: 11.7 µM | diameter of the inhibition zone (DIZ) (Enterococcus faecalis): inactive | diameter of the inhibition zone (DIZ) (Nakaseomyces glabratus): inactive | diameter of the inhibition zone (DIZ) (Pseudomonas aeruginosa): inactive | diameter of the inhibition zone (DIZ) (Staphylococcus aureus): inactive | diameter of the inhibition zone (DIZ) (Micrococcus luteus): inactive
